Assay results from ChEMBL document CHEMBL1126931, “Synthesis of 20-hydroxy-, 20-amino-, and 20-nitro-14-hydroxy-21-nor-5 beta,14 beta-pregnane C-3 glycosides and related derivatives: structure-activity relationships of pregnanes that bind to the digitalis receptor” (J Med Chem, 1993).

Each molecule was assayed against Sodium/potassium-transporting ATPase (assay: Inhibition of [3H]- ouabain binding to digitalis receptor).
Format: protein-complex assay, Cavia porcellus
Method in brief: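 Radioligand binding to the digitalis receptor recognition site of heart muscle, read as displacement of [3H]ouabain.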

Compound | IC50 [nM]
CC1O[C@@H](O[C@H]2CC[C@@]3(C)[C@H](CC[C@@H]4[C@@H]3CC[C@]3(C)[C@@H](CO)CC[C@]43O)C2)C[C@@H](O)[C@@H]1O (stereo partly specified) | 610
CC1O[C@@H](O[C@H]2CC[C@@]3(C)[C@H](CC[C@@H]4[C@@H]3CC[C@]3(C)[C@@H](C[N+](=O)[O-])CC[C@]43O)C2)C[C@@H](O)[C@@H]1O (stereo partly specified) | 88
C[C@H]1O[C@H](O[C@H]2CC[C@@]3(C)[C@H](CC[C@@H]4[C@@H]3CC[C@]3(C)[C@@H](C(=O)CO)CC[C@]43O)C2)[C@H](O)[C@H](O)[C@H]1O | 1070
CC1O[C@@H](O[C@H]2CC[C@@]3(C)[C@H](CC[C@@H]4[C@@H]3CC[C@]3(C)[C@@H](CO)CC[C@]43O)C2)C(O)[C@@H](O)[C@H]1O (stereo partly specified) | 360
CC1O[C@@H](O[C@H]2CC[C@@]3(C)[C@H](CC[C@@H]4[C@@H]3CC[C@]3(C)[C@@H](C[N+](=O)[O-])CC[C@]43O)C2)C(O)[C@@H](O)[C@H]1O (stereo partly specified) | 12
CC1O[C@@H](O[C@H]2CC[C@@]3(C)[C@H](CC[C@@H]4[C@@H]3CC[C@]3(C)[C@@H](C(=O)O)CC[C@]43O)C2)C[C@@H](O)[C@@H]1O (stereo partly specified) | 36000
COC(=O)[C@H]1CC[C@]2(O)[C@@H]3CC[C@@H]4C[C@@H](O[C@H]5C[C@@H](O)[C@H](O)C(C)O5)CC[C@]4(C)[C@H]3CC[C@]12C (stereo partly specified) | 15000
CC1O[C@@H](O[C@H]2CC[C@@]3(C)[C@H](CC[C@@H]4[C@@H]3CC[C@]3(C)[C@@H](CN)CC[C@]43O)C2)C(O)[C@@H](O)[C@H]1O (stereo partly specified) | 99
CC1O[C@@H](O[C@H]2CC[C@@]3(C)[C@H](CC[C@@H]4[C@@H]3CC[C@]3(C)[C@@H](CC[N+](=O)[O-])CC[C@]43O)C2)C(O)[C@@H](O)[C@H]1O (stereo partly specified) | 45
C[C@H]1O[C@@H](O[C@H]2CC[C@@]3(C)[C@H](CC[C@@H]4[C@@H]3CC[C@]3(C)[C@@H](CN)CC[C@]43O)C2)C[C@@H](O)[C@@H]1O | 270
C[C@H]1O[C@@H](O[C@H]2[C@@H](O)C[C@H](O[C@H]3[C@@H](O)C[C@H](O[C@H]4CC[C@@]5(C)[C@H](CC[C@@H]6[C@@H]5CC[C@]5(C)[C@@H](C7=CC(=O)OC7)CC[C@]65O)C4)O[C@@H]3C)O[C@@H]2C)C[C@H](O)[C@@H]1O [DIGITOXIN] | 8
